From PubChem BioAssay AID504358 (Southern Research Specialized Biocontainment Screening …, 2011) come the findings set out here.

Activity calls are given as the source filed them.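 Rule for the calls: active = compounds blocking phage killing of the bacteria by at least 50% at some tested dose; inactive = the rest.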 Bounds are passed on as bounds.

A short description of assay [1]: protection from K1F lysis, OD600 growth read-out – E. coli UTI89, K1F phage, C7 control, bacterial capsule biogenesis inhibitors, confirmation (AID 504358). Particulars: E. coli UTI89 K1F phage lysis inhibition, OD600; for SI: measured here: selectivity index CC50/IC50, stronger effect = higher value. A digest of the protocol:
(§1)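 Assay system: E. coli UTI89 K1 cells with K1F phage. Times: 1.25 h compound, then 3 h phage, 37 °C. Signal: OD600 absorbance. Evaluation: phage lysis inferred from OD600 3 h after phage infection.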

The test system of assay [2] is E. coli UTI89 K1F phage lysis inhibition, OD600. The description is as above. Particulars: for CC50: measured here: cytotoxicity. Put shortly: as §1

As for `O=C(O)c1cc(-c2c[nH]c3ccccc23)nc2cc3ccccc3cc12`, the outcome in assay [1] was inactive.
Consider `CCOc1ccc(-c2cc(NC(=O)c3c(F)cccc3F)c(C(=O)O)s2)cc1`, for which, in assay [2], the IC50 is 6.2 µM and the CC50 stood at 66.7 µM. Also, in assay [1], the SI is 10.8.
Regarding `O=C(NCc1cc([N+](=O)[O-])ccc1O)c1cccnc1Sc1ccccc1Cl`, in assay [2], the IC50 was 26.1 µM and the CC50 was greater than 100 µM. Moreover, the SI in assay [1] is greater than 3.8.
For `C=CCOc1ccc(C2c3c(oc4ccccc4c3=O)C(=O)N2CCCN2CCOCC2)cc1` (stereo unspecified), in assay [2], the CC50 was greater than 100 µM. Besides, the result in assay [1] was inactive.
In the case of `O=C(COc1ccc(Cl)cc1Cl)Nc1ccc(C(=O)Nc2ccccc2C(=O)O)cc1`, the half-maximal cytotoxic concentration (CC50) in assay [2] was determined as 45.3 µM.
Turning to `O=C(ONc1ccc(N=NC(=O)c2ccccc2O)cc1)c1ccccc1`, in assay [2], the IC50 was 3.3 µM and the cytotoxic concentration (CC50) was 45.1 µM. Also, the SI in assay [1] worked out at 13.7.
The like results for `O=C(Nc1ccncc1)c1ccc2ncsc2c1` were, in that order, 3 µM, greater than 100 µM and greater than 33.
Turning to `COc1ccc(OC)c(-c2cc(C(=O)O)c3cc4ccccc4cc3n2)c1`, in assay [1], the outcome was inactive.
For `CC1(C(=O)O)CCC(C(=O)Nc2ccc3ccccc3c2)C1(C)C` (stereo unspecified), in assay [2], the IC50 was 69.8 µM and the CC50 was greater than 100 µM. Further, in assay [1], the SI is greater than 1.4.
With `Cc1cc(C)c2c(=O)c(-c3cc(C(=O)O)c4cc5ccccc5cc4n3)coc2c1`, the outcome in assay [1] was inactive.
For the molecule `Cc1ccc(C2c3c(oc4cc(C)c(C)cc4c3=O)C(=O)N2CCCN2CCOCC2)cc1` (stereo unspecified), the cytotoxic concentration (CC50) in assay [2] was found to be 44.4 µM. In assay [1], the outcome was inactive.
In the case of `O=C(O)c1cc(-c2cccc(Cl)c2)nc2cc3ccccc3cc12`, in assay [1], the result was inactive.
For the molecule `CC1=NN2C(=N)/C(=C\c3ccc(SCc4ccco4)o3)C(=O)N=C2S1`, in assay [2], the IC50 is 22.6 µM and the CC50 is greater than 100 µM. In assay [1], the SI is 4.4.
As to `O=C(NCc1cc([N+](=O)[O-])ccc1O)c1cccnc1Sc1ccccc1`, the CC50 in assay [2] was greater than 100 µM.
On to `COc1ccc2nc(NC(=O)c3ccc(Br)s3)sc2c1`, for which, in assay [2], the IC50 was 10.6 µM and the CC50 is greater than 100 µM. In addition, the SI in assay [1] is greater than 9.4.
